Entries after “also recorded” stand apart in the source; their conditions may differ.
Key:
[1] = biological target: T1, trypsin-like (T-L) activity of the proteasome (Oryctolagus cuniculus, UniProt G1SWK8); test: In vitro T-L proteasome inhibition, fluorogenic assay; assay type: biochemical, rabbit; settings: read-out: T-L inhibition at 10 μM (cells printed ND)
T1 sequence (G1SWK8 1-271): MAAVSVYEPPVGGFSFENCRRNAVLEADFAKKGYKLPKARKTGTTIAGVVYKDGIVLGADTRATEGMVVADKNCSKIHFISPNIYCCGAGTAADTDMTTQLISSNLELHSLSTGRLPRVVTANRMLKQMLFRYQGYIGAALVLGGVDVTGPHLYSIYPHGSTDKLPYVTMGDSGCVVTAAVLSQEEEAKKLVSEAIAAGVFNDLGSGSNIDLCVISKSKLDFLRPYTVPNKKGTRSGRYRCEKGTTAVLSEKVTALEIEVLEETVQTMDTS

[2] = test system: rabbit 20S proteasome CT-L activity; test: Dialysis using purified rabbit 20S proteasome; assay type: biochemical; settings: for mode of CT-L proteasome inhibition (reversible or irreversible): concluded from dialysis; for recovery of CT-L activity during dialysis: dialysis up to 18 h at 4 °C
Outline: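 Test compound at 10 μM, or 0.1% DMSO vehicle, was added to rabbit 20S proteasome (1.5 nM final) in 50 mM Tris-HCl pH 7.6 and held 30 min at room temperature. The mixture was dialysed (3,500 MWCO) against assay buffer at 4 °C and sampled at 0, 0.5, 1, 4, 8 and 18 h. CT-L activity was assayed per the earlier method and normalised to the DMSO control.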

[3] = Stability in biological media by HPLC; assay type: physicochemical; settings: DMEM and RPMI-1640 without serum, 10 μM, 1% DMSO, 37 °C, 1, 3, 5, 7 days
Outline: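 A 1 mM DMSO stock from fresh powder was diluted into serum-free DMEM or RPMI (10 μM final, 1% DMSO), with 5 replicates per medium, and kept at 37 °C. Vials were removed on days 1, 3, 5 and 7, chilled to 0 °C on ice and analysed at once by HPLC. Conditions: C18, 5 μm, 4.6×150 mm, isocratic 35% or 50% CH3CN/water with 0.1% TFA depending on compound, 1 ml/min, 30 min. Peak area was plotted against day.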

[4] = Stability at room temperature; assay type: physicochemical; settings: for stability at room temperature: 1H NMR in deuterated DMSO up to 3 weeks, HPLC and LCMS in tris buffer
[5] = biological target: T2, chymotrypsin-like (CT-L) activity of the 20S proteasome (Oryctolagus cuniculus, UniProt G1T4Q9); test: In vitro CT-L proteasome inhibition, fluorogenic assay; assay type: biochemical, rabbit; settings: for IC50: CT-L inhibitory activity IC50, in vitro
T2 sequence (G1T4Q9 60-263): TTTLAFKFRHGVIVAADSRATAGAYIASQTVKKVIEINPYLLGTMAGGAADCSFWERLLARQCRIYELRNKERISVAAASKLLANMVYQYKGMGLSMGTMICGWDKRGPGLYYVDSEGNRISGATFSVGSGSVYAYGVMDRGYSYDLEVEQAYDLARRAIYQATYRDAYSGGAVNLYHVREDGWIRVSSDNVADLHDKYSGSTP

[6] = test system: ubiquitinated cellular proteins in MDA-MB-468 cells; test: Ubiquitination by Western blot analysis; assay type: cell-based, human; settings: MDA-MB-468, 11 hours, various concentrations

SMILES: O=C(O)CSc1cc(NS(=O)(=O)c2cccs2)c2ccccc2c1O [Compound 1, 2-(1-Hydroxy-4-(thiophene-2-sulfonamido)naphthalen-2-ylthio)acetic acid]
- inhibition at 10 µM [1]: < 70%
- mode of CT-L proteasome inhibition (reversible or irreversible) [2]: irreversibly; also recorded: irreversible
- recovery of CT-L activity during dialysis [2]: did not show any recovery
- stability in biological media (HPLC peak area) [3]: stable up to 7 days at 37 °C
- stability at room temperature [4]: stable at room temperature for up to two weeks
- impurities (oxidized material) after 2 weeks ([4]; room temperature, after 2 weeks): 3–5%

SMILES: O=C(O)CCSc1cc(NS(=O)(=O)c2cccs2)c2ccccc2c1O [Compound 11d, 3-(1-Hydroxy-4-(thiophene-2-sulfonamido)naphthalen-2-ylthio)propanoic acid]
- fold decreased potency (CT-L) ([5]; extended side chain, compared with compound 1): 2 fold

SMILES: O=S(=O)(Nc1cc(Sc2nnn[nH]2)c(O)c2ccccc12)c1cccs1 [Compound 15d, N-(3-(1H-tetrazol-5-ylthio)-4-hydroxynaphthalen-1-yl)thiophene-2-sulfonamide]
- selectivity CT-L versus T-L (in words) ([5]; in vitro): more selective for T-L over CT-L

SMILES: O=S(=O)(Nc1cc(Sc2nnn[nH]2)c(O)c2ccccc12)c1ccc(-c2ccccc2)cc1 [Compound 15e, N-(3-(1H-tetrazol-5-ylthio)-4-hydroxynaphthalen-1-yl)biphenyl-4-sulfonamide]
- IC50 [5]: ~200 nM
- fold improved CT-L inhibitory activity ([5]; compared with compound 1): up to 20 fold

SMILES: O=S(=O)(Nc1cc(Sc2nnn[nH]2)c(O)c2ccccc12)c1ccc(-c2ccccc2)s1 [Compound 15f, N-(3-(1H-tetrazol-5-ylthio)-4-hydroxynaphthalen-1-yl)-5-phenylthiophene-2-sulfonamide]
- IC50 [5]: ~200 nM
- fold improved CT-L inhibitory activity ([5]; compared with compound 1): up to 20 fold
- stability at room temperature [4]: stable at room temperature for up to two weeks

SMILES: O=S(=O)(Nc1cc(Sc2nnn[nH]2)c(O)c2ccccc12)c1ccc(C2CCCCC2)cc1 [Compound 15h, N-(3-(1H-tetrazol-5-ylthio)-4-hydroxynaphthalen-1-yl)-4-cyclohexylbenzenesulfonamide]
- IC50 [5]: ~200 nM
- fold improved CT-L inhibitory activity ([5]; compared with compound 1): up to 20 fold

SMILES: O=S(=O)(Nc1cc(Sc2nnn[nH]2)c(O)c2ccccc12)c1ccc(-c2ccc(F)cc2)cc1 [Compound 15j, N-(3-(1H-tetrazol-5-ylthio)-4-hydroxynaphthalen-1-yl)-4′-fluorobiphenyl-4-sulfonamide]
- IC50 [5]: ~200 nM
- fold improved CT-L inhibitory activity ([5]; compared with compound 1): up to 20 fold

SMILES: O=S(=O)(Nc1cc(Sc2nnn[nH]2)c(O)c2ccccc12)c1ccc(Oc2ccccc2)cc1 [Compound 15k, N-(3-(1H-tetrazol-5-ylthio)-4-hydroxynaphthalen-1-yl)-4-phenoxybenzenesulfonamide]
- fold improved CT-L inhibitory activity ([5]; compared with compound 1): up to 20 fold
- stability in biological media (HPLC peak area) [3]: stable up to 7 days at 37 °C

SMILES: O=C(O)CSc1ccc(NS(=O)(=O)c2cccs2)c2ccccc12 [Compound 23, 2-(4-(Thiophene-2-sulfonamido)naphthalen-1-ylthio)acetic acid]
- IC50 [5]: > 100000 nM

SMILES: O=S(=O)(Nc1cc(Sc2nnc[nH]2)c(O)c2ccccc12)c1ccc(-c2ccccc2)cc1 [Compound 25]
- stability at room temperature [4]: stable at room temperature for up to two weeks

SMILES: O=S(=O)(Nc1cc(Sc2ncn[nH]2)c(O)c2ccccc12)c1ccc(-c2ccc(F)cc2)cc1 [Compound 27, N-(3-(1H-1,2,4-triazol-3-ylthio)-4-hydroxynaphthalen-1-yl)-4′-fluorobiphenyl-4-sulfonamide]
- fold improved CT-L inhibitory activity ([5]; compared with compound 1): up to 20 fold

SMILES: O=S(=O)(Nc1cc(Sc2ncn[nH]2)c(O)c2ccccc12)c1ccc(Oc2ccccc2)cc1 [Compound 29, N-(3-(1H-1,2,4-triazol-3-ylthio)-4-hydroxynaphthalen-1-yl)-4-phenoxybenzenesulfonamide]
- fold improved CT-L inhibitory activity ([5]; compared with compound 1): up to 20 fold
- selectivity for CT-L over T-L activity ([5]; in vitro): 28 fold

SMILES: O=S(=O)(Nc1cc(Sc2nnn[nH]2)c(O)c2ccccc12)c1ccc(Cl)cc1 [Compound 35, N-(3-(1H-tetrazol-5-ylthio)-4-hydroxynaphthalen-1-yl)-4-chlorobenzenesulfonamide]
- selectivity CT-L versus T-L (in words) ([5]; in vitro): equipotent against CT-L and T-L activities

SMILES: O=S(=O)(Nc1cc(Sc2nnn[nH]2)c(O)c2ccccc12)c1ccc(Cl)c(Cl)c1 [Compound 36, N-(3-(1H-tetrazol-5-ylthio)-4-hydroxynaphthalen-1-yl)-3,4-dichlorobenzenesulfonamide]
- selectivity CT-L versus T-L (in words) ([5]; in vitro): equipotent against CT-L and T-L activities

SMILES: O=S(=O)(Nc1cc(Sc2nnn[nH]2)c(O)c2ccccc12)c1ccc(-c2ccc(C(F)(F)F)cc2)cc1 [Compound 39, N-(3-(1H-tetrazol-5-ylthio)-4-hydroxynaphthalen-1-yl)-4′-(trifluoromethyl)biphenyl-4-sulfonamide]
- ubiquitination / accumulation of ubiquitinated cellular proteins [6]: concentration-dependent increase in ubiquitination; also recorded: induced the accumulation of ubiquitinated cellular proteins
- mode of CT-L proteasome inhibition (reversible or irreversible) [2]: irreversibly; also recorded: irreversible
- recovery of CT-L activity during dialysis [2]: did not show any recovery
- stability in biological media (HPLC peak area) [3]: stable up to 7 days at 37 °C

From article PMC3530929 (Journal of medicinal chemistry, 2012)
